From ChEMBL document CHEMBL4190252, “Synthesis, antitumor activity and CDK1 inhibiton of new thiazole nortopsentin analogues” (Eur J Med Chem, 2017)

Biological target: Cyclin-dependent kinase 1/cyclin B1 (Homo sapiens, UniProt P06493)
Test: Inhibition of recombinant human full length His-tagged CDK1/cyclin B expressed in baculovirus expression system after 60 mins in presence of omnia peptide substrate by fluorescence based assay
In short: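 Recombinant human CDK1/cyclin B in kinase buffer with Omnia peptide substrate, ATP and DTT, with inhibitor at 0.1–10 µM. Reactions ran for 60 min at 30 °C, with fluorescence read at ex 360/em 485 nm. Initial velocity came from the RFU-versus-time slope and was plotted against concentration for a dose-response IC50 fit. Values are mean±SD of two determinations.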

Cyclin-dependent kinase 1/cyclin B1, sequence (P06493 whole entry): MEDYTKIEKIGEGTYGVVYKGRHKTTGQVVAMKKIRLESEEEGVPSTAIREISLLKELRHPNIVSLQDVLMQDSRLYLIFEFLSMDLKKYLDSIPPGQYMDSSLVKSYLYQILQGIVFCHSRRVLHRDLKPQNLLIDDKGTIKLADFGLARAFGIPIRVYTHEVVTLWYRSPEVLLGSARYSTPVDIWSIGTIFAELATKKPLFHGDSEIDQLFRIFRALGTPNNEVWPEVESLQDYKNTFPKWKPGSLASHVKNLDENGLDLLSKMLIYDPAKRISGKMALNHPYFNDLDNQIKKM
Cyclin-dependent kinase 1/cyclin B1, sequence (P14635 whole entry, further chain): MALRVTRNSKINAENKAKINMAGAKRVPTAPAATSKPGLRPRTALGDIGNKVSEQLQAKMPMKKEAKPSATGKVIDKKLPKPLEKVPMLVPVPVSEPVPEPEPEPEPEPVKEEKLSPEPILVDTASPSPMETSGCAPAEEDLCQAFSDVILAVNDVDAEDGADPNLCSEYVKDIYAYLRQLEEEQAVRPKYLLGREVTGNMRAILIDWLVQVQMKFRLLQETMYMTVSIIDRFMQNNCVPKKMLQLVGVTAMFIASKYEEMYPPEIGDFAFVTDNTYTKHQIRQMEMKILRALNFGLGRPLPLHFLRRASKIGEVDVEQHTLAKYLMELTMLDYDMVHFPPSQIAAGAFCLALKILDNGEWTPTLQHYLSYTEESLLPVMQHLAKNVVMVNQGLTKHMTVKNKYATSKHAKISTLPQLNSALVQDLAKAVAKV

IC50: 970 nM
Compound: Cn1cc(-c2nc(-c3cn(C)c4ncccc34)cs2)c2cc(F)ccc21
